Compounds with a hit are over-represented: about 2.5% of the library has one in this group of screens.
TRPC4 PAM – allosteric potentiators of mouse TRPC4 channel; Q9QUQ5; HEK293 TRPC4beta/mu-opioid, DAMGO EC20, Fluo-4 Ca2+ flux; stronger effect = higher value; B-score at 10 µM; 310,000 tested, 0.42% active; AID 2227;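 active = B-score of calcium response area above 5 SD of library B-scores, with initial fluorescence ratio within 5 SD of library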;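 also: B-score of integrated fluorescence ratio over time as area under calcium response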
Pemphigus Ab inh – inhibitors of pemphigus antibody binding to human desmoglein-3 | P32926 | DSG3-coupled beads, scFv-anti-DSG3-GFP binding, flow cytometry; stronger effect = lower value | binding (percent of control), % at 10 µM | 310,000 tested, 0.48% active | AID 588358;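 active = binding more than 3 SD below its plate's average and above zero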;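 also: hits lower antibody fragment binding to DSG3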
Target sequence (P32926 whole entry, looked up, the tested form may be a part): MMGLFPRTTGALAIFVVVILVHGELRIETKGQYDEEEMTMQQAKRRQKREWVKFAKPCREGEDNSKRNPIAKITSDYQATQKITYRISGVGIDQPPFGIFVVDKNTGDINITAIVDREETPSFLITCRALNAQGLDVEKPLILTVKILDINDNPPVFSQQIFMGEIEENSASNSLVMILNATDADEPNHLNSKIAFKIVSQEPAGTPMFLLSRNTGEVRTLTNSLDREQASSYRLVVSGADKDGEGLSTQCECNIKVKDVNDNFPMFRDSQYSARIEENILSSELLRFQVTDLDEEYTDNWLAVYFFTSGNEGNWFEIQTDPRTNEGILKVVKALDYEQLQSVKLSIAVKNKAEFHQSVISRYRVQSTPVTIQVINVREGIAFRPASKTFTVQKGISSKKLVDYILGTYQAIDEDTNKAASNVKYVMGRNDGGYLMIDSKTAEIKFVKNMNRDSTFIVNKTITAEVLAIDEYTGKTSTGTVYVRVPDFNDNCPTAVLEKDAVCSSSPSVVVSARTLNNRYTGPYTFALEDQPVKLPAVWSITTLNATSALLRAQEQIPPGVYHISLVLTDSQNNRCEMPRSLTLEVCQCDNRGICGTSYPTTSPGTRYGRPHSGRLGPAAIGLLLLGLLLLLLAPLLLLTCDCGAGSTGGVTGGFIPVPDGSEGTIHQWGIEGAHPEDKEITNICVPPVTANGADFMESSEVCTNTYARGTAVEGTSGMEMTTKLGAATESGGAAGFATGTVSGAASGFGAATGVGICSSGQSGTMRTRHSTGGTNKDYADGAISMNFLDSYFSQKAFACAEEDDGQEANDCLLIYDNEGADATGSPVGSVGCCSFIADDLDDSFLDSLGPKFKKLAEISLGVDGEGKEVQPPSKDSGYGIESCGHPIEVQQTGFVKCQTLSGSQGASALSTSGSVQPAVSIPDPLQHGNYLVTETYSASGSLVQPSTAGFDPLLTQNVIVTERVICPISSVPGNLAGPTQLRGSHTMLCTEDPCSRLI
TRPC4 act – opens the mouse TRPC4 cation channel | HEK293 TRPC4beta/mu-opioid, Fluo4 calcium fluorescence; stronger effect = higher value | B-score at 10 µM | Q9QUQ5 | AID 2237 | 310,000 tested, 0.49% active;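 active = B-score above 5 SD of library B-scores, and initial fluorescence ratio not above library mean plus 5 SD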;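 also: positive B-score marks a calcium rise read as TRPC4 activation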
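System – HEK293 cells stably co-expressing mouse TRPC4beta and mu-opioid receptor · Signal – Fluo4 calcium-sensitive dye fluorescence, kinetic, 1 Hz baseline · Benchmarks – buffer (low) and maximal DAMGO (high) · Read-out – B score of integrated fluorescence ratio per well · Incubation – dye loading 45 min room temperature, 110 s kinetic read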
TRPC6 act – activators of mouse TRPC6 channel | AID 2550 | B-score at 10 µM | Q61143 | HEK293-TRPC6 membrane potential dye fluorescence; stronger effect = higher value | 310,000 tested, 0.13% active;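 active = B-score of the integrated fluorescence ratio above library mean plus 3 SD, and starting fluorescence ratio within library mean plus 5 SD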;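 also: higher score means more depolarization so channel activation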
TRPC6 inh – inhibitors of mouse TRPC6 channel; Q61143; HEK293-TRPC6, membrane potential dye, ACh-evoked depolarization; stronger effect = lower value; B-score at 10 µM; 310,000 tested, 1.1% active; AID 2553;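 active = B-score under library mean minus 3 SD, initial fluorescence not abnormally high, positive integrated signal ratio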;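 also: B-score derived from integrated fluorescence ratio over the kinetic read; more negative B-score means stronger inhibition of depolarization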
TRPC4 block – blocks the mouse TRPC4 cation channel; AID 2247; B-score at 10 µM; HEK293 TRPC4beta/mu-opioid, DAMGO-evoked Fluo4 calcium flux; stronger effect = lower value; Q9QUQ5; 300,000 tested, 0.39% active;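 active = B-score over 3 SD under the library average, no early fluorescence shift, positive overall ratio signal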
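material = TRPC4beta/mu-opioid receptor HEK293 cell line | probe or stimulus = sequential submaximal and maximal DAMGO stimulation | compound dosing = one concentration per compound | measured by = Fluo4 Ca2+ flux fluorescence | evaluation = integrated fluorescence ratio relative to baseline, converted to per-well B score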
An asterisk follows results filed as active; i = inactive; · = no result given.

SMILES	TRPC4 PAM	Pemphigus Ab inh	TRPC4 act	TRPC6 act	TRPC6 inh	TRPC4 block
CCOC(=O)c1cc2c(=O)n3ccccc3nc2n(CC(C)C)c1=NC(=O)c1ccco1	i	94	i	i	i	i
Cc1n[nH]c(=S)n(NC(=O)CC(=O)Nn2c(=S)[nH]nc(C)c2=O)c1=O	i	101	i	i	i	i
O=C(CNC(=O)/C=C/c1ccco1)N=Nc1c(O)[nH]c2ccccc12	i	45*	i	i	i	i
Cc1ccc(N2CC(C(=O)N3CCC(C(=O)Nc4nnc(C(C)(C)C)s4)CC3)CC2=O)cc1 (configuration not stated)	i	102	i	i	i	i
Cc1ccc(-c2c[n+](CC(=O)Nc3nc(-c4ccc(F)cc4)cs3)c3n2CCC3)cc1	i	107	i	i	i	-6*
Cc1c(O)cc2c(c1O)C(=O)CC(c1ccc(O)cc1)O2 (configuration not stated)	i	77*	i	i	i	i
Cc1ccc(NC(=O)COC(=O)c2ccc(-n3cccn3)cc2)cc1C	·	102	·	·	·	·
O=C1CC(C(=O)Nc2ccc(F)cc2)n2cnnc2N1 (configuration not stated)	i	2.4*	i	i	i	i
CCCCN(CC)CCCNC(=S)Nc1ccc2nc3n(c(=O)c2c1)CCCCC3	10*	100	i	i	i	i
O=C(Nc1cccc(Cl)c1)N1CCN2C(=O)c3ccccc3C12c1ccccc1 (configuration not stated)	i	107	i	i	i	-6*
O=[N+]([O-])c1ccc(COc2ccc(CN3CCOCC3)cc2)cc1	·	104	·	·	·	·
O=C(c1cn(-c2ccccc2)nc1-c1cccnc1)N1CCN(S(=O)(=O)c2ccc(Cl)cc2)CC1	·	103	·	·	·	·
O=C(COC(=O)CCc1nc2ccccc2c(=O)[nH]1)Nc1ccccc1	·	110	·	·	·	·
CC(=O)Nc1ccc(/C=N/NC(=O)CNC(=O)c2ccccc2)cc1	i	113	i	i	i	i
CCc1nnc(NC(=O)c2ccc(S(=O)(=O)N(C)Cc3ccccc3)cc2)o1	i	106	i	i	i	i
CC1CN(C)C(C)c2c1oc1ccc([N+](=O)[O-])cc21 (configuration not stated)	i	107	115*	i	i	i
O=C(NCC1OCCCN1S(=O)(=O)c1cc(F)ccc1F)C(=O)NC1CCCCC1 (configuration not stated)	i	97	i	i	i	i
CN(C)C(CNC(=O)CCOc1ccccc1)c1ccco1 (configuration not stated)	i	105	i	i	i	·
O=Cc1cn(CCOc2ccccc2)c2ccccc12	i	118	i	i	i	i
O=C(c1cccs1)N1CCN(c2ncc(C(F)(F)F)cc2Cl)CC1	i	116	i	i	i	i
Cc1cc(SCC#N)nc2ccccc12	i	118	i	i	i	-6*
CCCCN(CC)CCCNC(=S)Nc1ccc2nc(N3CCN(C)CC3)cc(C)c2c1	i	105	i	i	i	i
CC(=O)Oc1ccc(/C=C(\NC(=O)c2ccco2)C(=O)NCc2ccccc2)cc1	i	112	i	i	i	-7*
CN(C)c1ccc(NC(=S)N2CCN(c3ncc(C(F)(F)F)cc3Cl)CC2)cc1	i	114	127*	i	i	i
CCOc1ccc2nc(C)cc(Nc3ccc(N4CCOCC4)cc3)c2c1	i	·	i	i	i	i
SMILES	TRPC4 PAM	Pemphigus Ab inh	TRPC4 act	TRPC6 act	TRPC6 inh	TRPC4 block
Cc1ccc(-n2cccn2)c(CN2CCCC(CNC(=O)c3ccc(F)cc3)C2)c1 (configuration not stated)	i	104	i	i	i	i
CSCCC(NS(=O)(=O)c1ccc(Cl)cc1)C(=O)N1CCN(c2ccccc2)CC1 (configuration not stated)	·	-2.0*	·	·	·	·
CCn1c(N2CCN(C(=O)NC3CCCCC3)CC2)nc2ccccc21	i	104	46*	i	i	i
O=C(CCCCn1c(=O)[nH]c2ccccc2c1=O)NC1CCN(Cc2ccccc2)CC1	i	101	86*	i	i	i
Cc1cc(=O)c2cccc(Br)c2[nH]1	i	96	i	i	i	i
C/C(=N\NC(=O)C1CC1)c1ccccc1O	i	118	i	i	i	i
O=C(OCCCCN1C(=O)c2ccccc2C1=O)c1ccc(S(=O)(=O)N2CCCC2)cc1	17*	101	i	i	i	i
CSCc1c(C(=O)NCCc2ccccn2)oc2ccccc12	12*	119	i	i	i	i
O=c1cc(-c2ccc(O)cc2)oc2c(O)c(O)c(O)c(O)c12	·	58*	·	·	·	·
COc1ccc(S(=O)(=O)Nc2ccc(Cc3ccncc3)cc2)cc1OC	i	40*	i	i	i	i
CC(=NCCN1CCN(C(C)=C2C(=O)c3ccccc3C2=O)CC1)C1=C(O)CC(C)(C)CC1=O	14*	111	i	i	i	i
COC(=O)NCC(c1cccnc1)N1CCN(c2ccccc2OC)CC1 (configuration not stated)	i	96	69*	i	i	i
Cc1ccn2c(CNCCn3cccn3)c(C(=O)N3CCCCCC3)nc2c1	i	109	i	i	i	i
CCn1c(N2CCN(C(=O)Nc3ccc(F)cc3)CC2)nc2ccccc21	i	94	118*	i	i	i
CC1=C[C@@H](C)[C@@H](c2ccc(C(F)(F)F)cc2)OC1=O	i	100	i	i	i	i
COc1ccc(C)c(NC(=O)NCCc2cnc[nH]2)c1	i	118	129*	i	i	i
O=C(CCCCCCC(=O)c1ccccc1)c1ccccc1	i	62*	i	i	i	i
Cc1cc2oc(C(=O)N(Cc3ccccc3)C3CCS(=O)(=O)C3)cc(=O)c2cc1Cl (configuration not stated)	23*	110	i	i	i	i
CCCc1cc(=O)oc2cc(OCC(=O)N(C)C)c(Cl)cc12	i	2.6*	i	i	i	i
Cc1cc(-c2nc3ncccc3o2)ccc1NC(=S)NC(=O)C(C)C	i	54*	i	i	i	i
CC(=O)/C=C1/C(=O)Nc2ccccc21	i	102	i	i	i	-5*
O=C(NC1CCCN(Cc2ccc(Cl)cc2)C1)c1ccoc1 (configuration not stated)	i	106	43*	i	i	i

Bioassay records as filed in PubChem.
